Measured values collected from several papers.
Protocols differ between the studies behind these lines.
Target: BDNF/NT-3 growth factors receptor (NTRK2, Homo sapiens, UniProt Q16620)

C#Cc1n[nH]c2c(-c3cn([C@@H](C)c4ccccc4)c(=O)[nH]c3=O)cc(F)cc12
inhibition (enzyme activity; inhibitor; 0.1 µM): 6.2%

O=c1[nH]c2ccccc2n1C1CCN(Cc2ccc(-c3[nH]c4cc5ncnc5cc4nc3-c3ccccc3)cc2)CC1
remaining signal (cell-free assay; 0.5 µM): 99.4%

COc1cc(Nc2ncc(F)c(Nc3ccc4c(n3)NC(=O)C(C)(C)O4)n2)cc(OC)c1OC
inhibition (binding; competition with immobilised ligand; 10 µM): 95%

Cn1cc(-c2cc(F)cc(N3CCn4c(cc5c4CCCC5)C3=O)c2CO)cc(Nc2ccc(N3CCN(C4COC4)CC3)cn2)c1=O
inhibition (enzyme activity; inhibitor; 0.1 µM): 11%

Cc1nn(C)cc1-c1nc2c(N3CCN(Cc4ccc(Cl)cc4)CC3)c(Cl)cnc2[nH]1
remaining binding (binding; competition with immobilised ligand; 1 µM): 44%

CC(C)(C)c1cc(C=C(C#N)C#N)cc(Br)c1O
remaining activity (enzyme activity; inhibitor; 0.5 µM): 90.9%

Cn1cncc1[C@](O)(COc1ccc(C#N)cc1-c1ccc(OC(F)(F)F)cc1)c1ccc(C#N)cc1
remaining binding (cell-free assay; competition with immobilised ligand; 1 µM): 92%

Nc1ncc(-c2nc(N3CCOCC3)nc(N3CCOCC3)n2)c(C(F)F)n1
remaining binding (cell-free assay; competition with immobilised ligand; 10 µM): 74%

COc1ncccc1-c1cnn2ccc(N3CCN(C(=O)OC(C)C)CC3)nc12
remaining binding (binding; competition with immobilised ligand; 1 µM): 40%

N#CC1(c2ccccn2)CCN(Cc2cc(C(=O)O)c(=O)n3ccccc23)CC1
remaining binding (cell-free assay; competition with immobilised ligand; 1 µM): 84%

C#Cc1n[nH]c2c(-c3cn(C(C)c4ccccn4)c(=O)[nH]c3=O)cc(F)cc12 (centres unmarked)
inhibition (enzyme activity; inhibitor; 1 µM): 2.8%
